Measured values pooled from the literature.
Compare with care: the assays were run in different laboratories.
LYZ: Lysozyme C (LYZ, Gallus gallus, UniProt P00698)
SMARCA2 bromodomain: SWI/SNF-related matrix-associated actin-dependent regulator of chromatin subfamily A member 2, bromodomain (SMARCA2, Homo sapiens, UniProt P51531)
HSP90B1: Endoplasmin (HSP90B1, Canis lupus familiaris, UniProt P41148)
TYK2 JH2: Non-receptor tyrosine-protein kinase TYK2, JH2 (TYK2, Homo sapiens, UniProt P29597)
MTOR: Serine/threonine-protein kinase mTOR (MTOR, Homo sapiens, UniProt P42345)

Compound	target	observed	technique	pH	setting	Kd [nM]
CCN(CC)CCCC(C)Nc1c2ccc(Cl)cc2nc2ccc(OC)cc12 (stereo not shown)	LYZ	binding	fluorescence	–	–	4700
Cc1ncsc1-c1ccc(CNC(=O)[C@@H]2C[C@@H](O)CN2C(=O)[C@@H](NC(=O)C2(F)CC2)C(C)(C)C)c(OCCOCCOCCN2CCN(c3cc(-c4ccccc4O)nnc3N)CC2)c1	SMARCA2 bromodomain	binding	SPR	–	–	4500
COC(=O)c1c(O)cc(O)c(Cl)c1CCC(=O)Nc1cccc(Cl)c1	HSP90B1	ligand displacement	FP	–	–	6420
CC(C)Nc1ccnc(Nc2cccc(-c3cccnc3)c2)n1	TYK2 JH2	binding	competition with immobilised ligand	–	–	210
COC(=O)c1c(O)cc(O)c(Cl)c1CCC(=O)Nc1ccccc1	HSP90B1	ligand displacement	FP	–	–	20500
Cc1ncsc1-c1ccc(CNC(=O)[C@@H]2C[C@H](O)CN2C(=O)[C@@H](NC(=O)C2(F)CC2)C(C)(C)C)c(OCCOc2ccc(CN3CCN(c4cc(-c5ccccc5O)nnc4N)CC3)cc2)c1	SMARCA2 bromodomain	binding	SPR	–	–	1100
C=CC(=O)N1CCC(C(=O)NCC(=O)N2CCN(c3nc(-c4cnc(N)nc4C(F)F)nc(N4CCOCC4)n3)CC2)CC1	MTOR	binding	competition with immobilised ligand	–	–	32
c1cncc(-c2cccc(Nc3nccc(NC4CCCCC4)n3)c2)c1	TYK2 JH2	binding	competition with immobilised ligand	–	–	740
Cc1cc2nc3c(=O)[nH]c(=O)nc-3n(C[C@H](O)[C@H](O)[C@H](O)COP(=O)(O)OP(=O)(O)OC[C@H]3O[C@@H](n4cnc5c(N)ncnc54)[C@H](O)[C@@H]3O)c2cc1C	Heterogeneous nuclear ribonucleoprotein H (Homo sapiens, UniProt P31943)	binding	–	–	lysate	53
NCCS(=O)(=O)O	Cyclin-dependent kinase 6 (CDK6, Homo sapiens, UniProt Q00534)	binding	–	–	–	143
COCCOCCc1c(C)c2cc(OC)c(O)c(C=O)c2oc1=O	Serine/threonine-protein kinase/endoribonuclease IRE1 (Mus musculus, UniProt Q9EQY0, N772Y)	binding	–	–	–	840
COc1cc2c(Nc3ccc(NC(=O)c4ccccc4)cc3)ncnc2cc1OCCCN1CCOCC1	Epidermal growth factor receptor (EGFR, Homo sapiens, UniProt P00533)	binding	–	–	–	> 10000
CCC(=O)N1CCC(C(=O)N(C)CC(=O)N2CCN(c3nc(-c4cnc(N)nc4C(F)F)nc(N4CCOCC4)n3)CC2)CC1	MTOR	binding	competition with immobilised ligand	–	–	54
CC(=O)N[C@H]1[C@H](O[C@H]2[C@H](O)[C@@H](NC(C)=O)C(O)O[C@@H]2CO)O[C@H](CO)[C@@H](O[C@@H]2O[C@H](CO)[C@@H](O)[C@H](O)[C@H]2NC(C)=O)[C@@H]1O (stereo partly shown)	LYZ	binding	–	pH 7.4	–	6200
CCC(=O)N1CCC(C(=O)NCC(=O)N2CCN(c3nc(-c4cnc(N)nc4C(F)F)nc(N4CCOCC4)n3)CC2)CC1	MTOR	binding	competition with immobilised ligand	–	–	33
COC(=O)c1c(O)cc(O)c(Cl)c1CCC(=O)Nc1ccc(Br)cc1	HSP90B1	ligand displacement	FP	–	–	1500
